According to ChEMBL document CHEMBL1153955, “Indolylarylsulfones bearing natural and unnatural amino acids. Discovery of potent inhibitors of HIV-1 non-nucleoside wild type and resistant mutant strains reverse transcriptase and coxsackie B4 virus” (J Med Chem, 2009):

Experiments:
[1] = molecular target: Human immunodeficiency virus type 1 reverse transcriptase (Human immunodeficiency virus 1, UniProt Q72547, L100I); assay: Inhibition of HIV1 reverse transcriptase p66/p51 L100I mutant; details: read-out: IC50
In short: (§1)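 Substrate was 0.5 µg poly(rA)/oligo(dT) 10:1 (0.3 µM 3′-OH ends) with 10 µM [³H]dTTP, at 37 °C. Acid-precipitable radioactivity was counted on GF/C filters after TCA washes.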

Human respirovirus 3 = assay: Antiviral activity against Parainfluenza virus type 3 in african green monkey Vero cells assessed as protection against virus-induced cytopathicity; type: functional, organism-based; details: Human respirovirus 3, Vero
In short: (§2)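 Confluent cell monolayers inoculated with 100 CCID₅₀ virus. After 1-2 h adsorption, residual virus removed and cultures incubated with varying compound concentrations. Cytopathicity scored once it reached completion in untreated infected controls. EC₅₀ = dose reducing virus-induced cytopathogenicity by 50%.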

[2] = tested on: Mammalian orthoreovirus 1; assay: Antiviral activity against Reovirus 1 in african green monkey Vero cells assessed as protection against virus-induced cytopathicity; type: functional, organism-based; details: Mammalian orthoreovirus 1, Vero; in short: as §2
[3] = tested on: Human immunodeficiency virus 1; assay: Antiviral activity against HIV1 3B in human CEM cells assessed as protection against virus-induced cytopathicity after 4 days; type: functional, organism-based; details: Human immunodeficiency virus 1, 3B, CCRF-CEM, 96 h
In short: (§3)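 CEM cells (~3 × 10⁵ cells/mL) infected with ~100 CCID₅₀ per mL of HIV-1 (IIIB) or HIV-2 (ROD), then seeded into wells containing compound dilutions. After 4 days at 37 °C, syncytium (giant cell) formation was examined microscopically. EC₅₀ = concentration protecting CEM cells from HIV cytopathicity by 50%.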

Influenza A virus [4] = assay: Antiviral activity against influenza H1N1 virus in MDCK cells assessed as reduction of virus-induced cytopathicity by visual cytopathic effect scoring method; type: functional, organism-based
Human alphaherpesvirus 1 [5] = assay: Antiviral activity against thymidine kinase deficient and acyclovir resistant HSV1 KOS in human HEL cells assessed as protection against virus-induced cytopathicity; type: functional, organism-based; details: Human alphaherpesvirus 1, KOS
L1210 = assay: Antiproliferative activity against mouse L1210 cells after 2 days; type: cell-based; details: L1210, 48 h
In short: (§4)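 Cells seeded at 5 × 10⁴ to 7.5 × 10⁴ cells/200 µL with or without serial compound dilutions; incubated at 37 °C for 2 days (L1210) or 3 days (Molt4/C8, CEM). Cell numbers counted with a Coulter counter. CC₅₀ = concentration reducing proliferation by 50% versus untreated controls, read from plots of cell number (% of control) against concentration. Means of at least two independent experiments.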

[6] = tested on: Vesicular stomatitis virus; assay: Antiviral activity against VSV in human HeLa cells assessed as protection against virus-induced cytopathicity; type: functional, organism-based
Influenza A virus H3N2 [7] = assay: Antiviral activity against influenza H3N2 virus in MDCK cells assessed as reduction of virus-induced cytopathicity by visual cytopathic effect scoring method; type: functional, organism-based
[8] = molecular target: Human immunodeficiency virus type 1 reverse transcriptase (Human immunodeficiency virus 1, UniProt Q72547, K103N); assay: Inhibition of HIV1 reverse transcriptase p66/p51 K103N mutant; details: read-out: IC50; in short: as §1
[9] = tested on: Vesicular stomatitis virus; assay: Antiviral activity against VSV in human HEL cells assessed as protection against virus-induced cytopathicity; type: functional, organism-based
Punta Toro virus = assay: Antiviral activity against Punta Toro virus in african green monkey Vero cells assessed as protection against virus-induced cytopathicity; type: functional, organism-based; in short: as §2
Influenza B virus [10] = assay: Antiviral activity against influenza B virus in MDCK cells assessed as reduction of virus-induced cytopathicity by MTS method; type: functional, organism-based
Human alphaherpesvirus 2 = assay: Antiviral activity against HSV2 G in human HEL cells assessed as protection against virus-induced cytopathicity; type: functional, organism-based; details: Human alphaherpesvirus 2, strain G; in short: as §2
[11] = tested on: Human immunodeficiency virus 2; assay: Antiviral activity against HIV2 ROD in human CEM cells assessed as protection against virus-induced cytopathicity after 4 days; type: functional, organism-based; details: Human immunodeficiency virus 2, ROD, CCRF-CEM, 96 h; in short: as §3
[12] = Cytotoxicity against human HEL cells assessed as drug level causing microscopically detectable alteration of normal cell morphology after 3 days; type: cell-based
Coxsackievirus B4 [13] = assay: Antiviral activity against Coxsackievirus B4 in human HeLa cells assessed as protection against virus-induced cytopathicity; type: functional, organism-based; details: Enterovirus B; in short: as §2
Vaccinia virus = assay: Antiviral activity against Vaccinia virus Lederle in human HEL cells assessed as protection against virus-induced cytopathicity; type: functional, organism-based; details: Orthopoxvirus vaccinia
Feline coronavirus = assay: Antiviral activity against Feline coronavirus in feline […] cells assessed as inhibition of virus-induced cytopathicity; type: functional, organism-based; details: Alphacoronavirus 1
Sindbis virus = assay: Antiviral activity against Sindbis virus in african green monkey Vero cells assessed as protection against virus-induced cytopathicity; type: functional, organism-based; in short: as §2
[14] = tested on: Respiratory syncytial virus; assay: Antiviral activity against RSV Long in human HeLa cells assessed as protection against virus-induced cytopathicity; type: functional, organism-based; in short: as §2
[15] = Cytotoxicity against african green monkey Vero cells assessed as drug level causing microscopically detectable alteration of normal cell morphology after 3 days; type: cell-based; details: chlorocebus sabaeus
In short: (§5)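 Serial compound dilutions added to confluent HeLa or Vero monolayers. MCC = minimum concentration causing microscopically detectable alteration of cell morphology after 3 days of incubation.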

[16] = Antiproliferative activity against human Molt4/C8 cells after 3 days; type: cell-based; details: MOLT-4, 72 h; in short: as §4
Coxsackievirus B4 [17] = assay: Antiviral activity against Coxsackievirus B4 in african green monkey Vero cells assessed as protection against virus-induced cytopathicity; type: functional, organism-based; details: Enterovirus B; in short: as §2
Felid alphaherpesvirus 1 = assay: Antiviral activity against Feline herpesvirus in feline […] cells assessed as inhibition of virus-induced cytopathicity; type: functional, organism-based
Influenza A virus [18] = assay: Antiviral activity against influenza H1N1 virus in MDCK cells assessed as reduction of virus-induced cytopathicity by MTS method; type: functional, organism-based; details: Influenza A virus, H1N1, MDCK
CCRF-CEM = assay: Antiproliferative activity against human CEM cells after 3 days; type: cell-based; details: 72 h; in short: as §4
Influenza A virus H3N2 [19] = assay: Antiviral activity against influenza H3N2 virus in MDCK cells assessed as reduction of virus-induced cytopathicity by MTS method; type: functional, organism-based
[20] = molecular target: Human immunodeficiency virus type 1 reverse transcriptase (Human immunodeficiency virus 1, UniProt Q72547, Y181I); assay: Inhibition of HIV1 reverse transcriptase p66/p51 Y181I mutant; details: read-out: IC50; in short: as §1
[21] = Cytotoxicity against feline CRFK cells by MTS assay; type: cell-based, Felis catus; details: cat
[22] = Cytotoxicity against MDCK cells by MTS assay; type: cell-based, Canis lupus familiaris; details: dog
Influenza B virus [23] = assay: Antiviral activity against influenza B virus in MDCK cells assessed as reduction of virus-induced cytopathicity by visual cytopathic effect scoring method; type: functional, organism-based
[24] = Cytotoxicity against MDCK cells assessed as drug level causing microscopically detectable alteration of normal cell morphology; type: cell-based, Canis lupus familiaris; details: dog
[25] = molecular target: Human immunodeficiency virus type 1 reverse transcriptase (Human immunodeficiency virus 1, UniProt Q72547); assay: Inhibition of HIV1 reverse transcriptase p66/p51; details: read-out: IC50
Human alphaherpesvirus 1 [26] = assay: Antiviral activity against HSV1 KOS in human HEL cells assessed as protection against virus-induced cytopathicity; type: functional, organism-based; details: Human alphaherpesvirus 1, KOS
[27] = Cytotoxicity against human HeLa cells assessed as drug level causing microscopically detectable alteration of normal cell morphology after 3 days; type: cell-based; in short: as §5

Row | Compound | IC50 [1] | EC50 (Human respirovirus 3) | EC50 [2] | EC50 [3] | EC50 (Influenza A virus [4]) | EC50 (Human alphaherpesvirus 1 [5]) | IC50 (L1210) | EC50 [6] | EC50 (Influenza A virus H3N2 [7]) | IC50 [8] | EC50 [9] | EC50 (Punta Toro virus) | EC50 (Influenza B virus [10]) | EC50 (Human alphaherpesvirus 2) | EC50 [11] | MCC at 72 h [12] | EC50 (Coxsackievirus B4 [13]) | EC50 (Vaccinia virus) | EC50 (Feline coronavirus) | EC50 (Sindbis virus) | other results
1 | Cc1cc(C)cc(S(=O)(=O)c2c(C(=O)NCC(N)=O)[nH]c3ccc(Br)cc23)c1 | 0.199 µM | > 20 µM | > 20 µM | 0.0026 µM | > 4 µM | > 20 µM | 40 µM | > 20 µM | > 4 µM | 0.782 µM | > 20 µM | > 20 µM | > 4 µM | > 20 µM | 43 µM | 100 µM | 4 µM | > 20 µM | > 20 µM | > 20 µM | EC50 [14]: 20 µM; MCC at 72 h [15]: 100 µM; IC50 [16]: 17 µM; EC50 (Coxsackievirus B4 [17]): > 20 µM; EC50 (Felid alphaherpesvirus 1): > 20 µM; EC50 (Influenza A virus [18]): > 4 µM; IC50 (CCRF-CEM): 31 µM; EC50 (Influenza A virus H3N2 [19]): > 4 µM; IC50 [20]: 2.21 µM; CC50 [21]: 53 µM; CC50 [22]: 9.8 µM; EC50 (Influenza B virus [23]): > 4 µM; MCC [24]: 20 µM; IC50 [25]: 0.026 µM; EC50 (Human alphaherpesvirus 1 [26]): > 20 µM; MCC at 72 h [27]: 100 µM
2 | Cc1cc(C)cc(S(=O)(=O)c2c(C(=O)NC(C)C(N)=O)[nH]c3ccc(Cl)c(F)c23)c1 (stereo not drawn) | 0.27 µM | > 20 µM | > 20 µM | 0.0037 µM | > 4 µM | > 20 µM | 30 µM | > 4 µM | > 4 µM | 1.52 µM | > 20 µM | > 20 µM | > 4 µM | > 20 µM | > 10 µM | 100 µM | > 4 µM | > 20 µM | > 20 µM | > 20 µM | EC50 [14]: > 4 µM; MCC at 72 h [15]: 100 µM; IC50 [16]: 22 µM; EC50 (Coxsackievirus B4 [17]): 20 µM; EC50 (Felid alphaherpesvirus 1): > 20 µM; EC50 (Influenza A virus [18]): > 4 µM; IC50 (CCRF-CEM): 21 µM; EC50 (Influenza A virus H3N2 [19]): > 4 µM; IC50 [20]: 6.28 µM; CC50 [21]: 51.4 µM; CC50 [22]: 6.5 µM; EC50 (Influenza B virus [23]): > 4 µM; MCC [24]: 20 µM; IC50 [25]: 0.062 µM; EC50 (Human alphaherpesvirus 1 [26]): > 20 µM; MCC at 72 h [27]: 20 µM
3 | Cc1cc(C)cc(S(=O)(=O)c2c(C(=O)NC(C)CC(N)=O)[nH]c3ccc(Cl)cc23)c1 (stereo not drawn) | 0.252 µM | > 20 µM | > 20 µM | 0.026 µM | > 4 µM | > 20 µM | 48 µM | > 20 µM | > 4 µM | 0.288 µM | > 20 µM | > 20 µM | > 4 µM | > 20 µM | 30 µM | 100 µM | 4.5 µM | > 20 µM | > 4 µM | > 20 µM | EC50 [14]: > 20 µM; MCC at 72 h [15]: 100 µM; IC50 [16]: 36 µM; EC50 (Coxsackievirus B4 [17]): 16 µM; EC50 (Felid alphaherpesvirus 1): > 4 µM; EC50 (Influenza A virus [18]): > 4 µM; IC50 (CCRF-CEM): 32 µM; EC50 (Influenza A virus H3N2 [19]): > 4 µM; IC50 [20]: 4.14 µM; CC50 [21]: 18.9 µM; CC50 [22]: 13.5 µM; EC50 (Influenza B virus [23]): > 4 µM; MCC [24]: 20 µM; IC50 [25]: 0.12 µM; EC50 (Human alphaherpesvirus 1 [26]): > 20 µM; MCC at 72 h [27]: ≥ 20 µM
